≈ marks a conversion by molar mass, not a printed value. One block for each molecule: values may come before it. Calls of active or inactive are those of the source. No cut-off for these calls is given here.
Tests used:
Gamma-secretase = assay: Inhibition of gamma-secretase (unknown origin) expressed in HEK293 cells cotransfected with Notch1-VP16-GAL4 fusion and Gal4 luciferase reporter plasmid incubated for 24 hrs by luciferase reporter gene assay luminescence assay; type: cell-based, Homo sapiens
[1] = Lipophilicity, logD of the compound in octanol-buffer at pH 7.4 by shake-flask equilibrium based LC/MS/MS analysis; type: physicochemical
How it was run: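 log D determined at pH 7.4 by rapid-throughput octanol/buffer 96-well shake-flask equilibration, with LC/MS/MS quantification.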

[2] = molecular target: T1, Signal peptide peptidase-like 2A (Homo sapiens, UniProt Q8TCT8); assay: Inhibition of human SPPL2a expressed in HEK293 cells cotransfected with Gal4 luciferase reporter plasmid and VP16-TNFalpha(1-76)-NTF incubated for 24 hrs by luciferase reporter gene assay based luminescence assay; type: cell-based
T1 sequence (Q8TCT8 whole entry): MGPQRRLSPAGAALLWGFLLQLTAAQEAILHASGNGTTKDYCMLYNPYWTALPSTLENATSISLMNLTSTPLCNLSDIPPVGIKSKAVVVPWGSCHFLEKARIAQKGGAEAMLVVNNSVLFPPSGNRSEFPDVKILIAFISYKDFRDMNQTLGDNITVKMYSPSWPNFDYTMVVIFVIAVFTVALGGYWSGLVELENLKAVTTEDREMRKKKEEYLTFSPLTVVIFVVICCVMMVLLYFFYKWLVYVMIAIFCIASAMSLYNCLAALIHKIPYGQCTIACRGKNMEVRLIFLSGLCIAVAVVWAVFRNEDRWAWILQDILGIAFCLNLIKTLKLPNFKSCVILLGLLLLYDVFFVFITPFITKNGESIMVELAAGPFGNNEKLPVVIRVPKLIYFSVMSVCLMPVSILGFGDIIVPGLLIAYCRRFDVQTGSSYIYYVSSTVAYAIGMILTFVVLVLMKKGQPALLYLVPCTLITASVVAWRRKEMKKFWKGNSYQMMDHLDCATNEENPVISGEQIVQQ

[3] = Equilibrium solubility of the compound in DMSO solution at pH 6.8 by saturation shake flask method; type: physicochemical
How it was run: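 Equilibrium solubility by saturation shake-flask at pH 6.8, starting from DMSO solution.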

Cathepsin E = molecular target: T2, Cathepsin E (Homo sapiens, UniProt P14091); assay: Inhibition of human cathepsin E isoform 1 (19 to 401 residues) expressed in Escherichia coli using R-C(PT14)KPILFFRLGWR-OH as substrate preincubated for 1 hr followed by substrate addition and measured after 1 hr by fluorescence based assay
T2 sequence (P14091 whole entry): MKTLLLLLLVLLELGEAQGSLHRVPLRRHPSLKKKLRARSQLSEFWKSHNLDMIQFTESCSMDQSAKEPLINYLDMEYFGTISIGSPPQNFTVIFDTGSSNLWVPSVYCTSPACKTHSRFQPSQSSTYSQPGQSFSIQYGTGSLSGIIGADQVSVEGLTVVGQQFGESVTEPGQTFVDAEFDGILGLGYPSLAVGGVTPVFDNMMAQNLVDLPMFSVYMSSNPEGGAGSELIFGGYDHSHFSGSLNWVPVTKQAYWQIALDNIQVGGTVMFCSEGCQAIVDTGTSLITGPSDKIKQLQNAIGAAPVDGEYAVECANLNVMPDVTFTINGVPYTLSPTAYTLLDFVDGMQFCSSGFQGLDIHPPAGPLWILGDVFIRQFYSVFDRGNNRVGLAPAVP

Renin = molecular target: T3, Renin (Homo sapiens, UniProt P00797); assay: Inhibition of human renin (67 to 406 residues) expressed in CHO cells using KHPWHLVIHT-C(PT14)-K as substrate preincubated for 1 hr followed by substrate addition and measured after 1 hr by fluorescence based assay
T3 sequence (P00797 whole entry): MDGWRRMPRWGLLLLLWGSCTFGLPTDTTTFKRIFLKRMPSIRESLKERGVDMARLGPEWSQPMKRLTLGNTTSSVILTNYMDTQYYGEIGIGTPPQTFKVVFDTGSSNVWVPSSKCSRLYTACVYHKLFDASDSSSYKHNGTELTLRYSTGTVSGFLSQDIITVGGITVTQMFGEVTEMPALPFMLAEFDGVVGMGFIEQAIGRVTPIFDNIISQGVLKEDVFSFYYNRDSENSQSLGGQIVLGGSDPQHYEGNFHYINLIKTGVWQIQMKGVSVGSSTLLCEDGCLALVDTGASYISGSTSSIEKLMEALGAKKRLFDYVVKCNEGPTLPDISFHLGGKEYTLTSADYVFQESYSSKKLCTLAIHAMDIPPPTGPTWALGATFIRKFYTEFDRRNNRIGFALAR

Beta-secretase 1 = Beta-secretase 1 (Homo sapiens, UniProt P56817); assay: Inhibition of human BACE1 (46 to 435 residues) expressed in baculovirus infected insect cells using Ac-C(PT14)EVNLDAEWK-NH2 as substrate preincubated for 1 hr followed by substrate addition and measured after 1 hr by fluorescence based assay
Beta-secretase 1, sequence (P56817 whole entry, the tested form may be a part): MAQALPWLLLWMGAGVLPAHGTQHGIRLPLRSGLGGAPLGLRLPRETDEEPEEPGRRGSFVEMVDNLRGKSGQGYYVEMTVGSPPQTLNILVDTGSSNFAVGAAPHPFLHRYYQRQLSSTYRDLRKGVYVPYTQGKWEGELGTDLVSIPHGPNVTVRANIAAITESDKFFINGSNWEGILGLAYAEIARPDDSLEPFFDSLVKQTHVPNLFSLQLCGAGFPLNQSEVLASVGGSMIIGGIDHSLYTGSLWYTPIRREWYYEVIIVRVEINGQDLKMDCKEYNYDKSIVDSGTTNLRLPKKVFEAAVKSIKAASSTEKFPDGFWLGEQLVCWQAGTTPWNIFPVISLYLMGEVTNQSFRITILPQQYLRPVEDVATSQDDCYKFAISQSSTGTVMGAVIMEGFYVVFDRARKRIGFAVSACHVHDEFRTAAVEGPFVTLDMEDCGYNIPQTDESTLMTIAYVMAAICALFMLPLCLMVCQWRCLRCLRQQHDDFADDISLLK

Cathepsin D = Cathepsin D (Homo sapiens, UniProt P07339); assay: Inhibition of human cathepsin D (1 to 412 residues) expressed in baculovirus infected insect cells using R-C(PT14)-KPILFFRLGWR-OH as substrate preincubated for 1 hr followed by substrate addition and measured after 1 hr by fluorescence based assay
Cathepsin D, sequence (P07339 65-162 limits assumed): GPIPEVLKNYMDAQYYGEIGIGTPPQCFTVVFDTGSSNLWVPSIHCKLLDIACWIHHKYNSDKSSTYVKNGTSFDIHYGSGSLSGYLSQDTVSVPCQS
Cathepsin D, sequence (P07339 169-412 limits assumed): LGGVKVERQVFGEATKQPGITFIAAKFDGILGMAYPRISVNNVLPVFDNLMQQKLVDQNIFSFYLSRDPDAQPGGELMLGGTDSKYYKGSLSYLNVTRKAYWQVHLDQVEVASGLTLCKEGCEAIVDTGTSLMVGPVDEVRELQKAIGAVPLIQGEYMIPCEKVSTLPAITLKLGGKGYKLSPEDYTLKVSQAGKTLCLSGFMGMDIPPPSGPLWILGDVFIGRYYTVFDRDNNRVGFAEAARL

Beta-secretase 2 = molecular target: T4, Beta-secretase 2 (Homo sapiens, UniProt Q9Y5Z0); assay: Inhibition of human BACE2 (63 to 466 residues) expressed in baculovirus infected insect cells using Ac-C(PT14)EVNLDAEWK-NH2 as substrate preincubated for 1 hr followed by substrate addition and measured after 1 hr by fluorescence based assay
T4 sequence (Q9Y5Z0 whole entry): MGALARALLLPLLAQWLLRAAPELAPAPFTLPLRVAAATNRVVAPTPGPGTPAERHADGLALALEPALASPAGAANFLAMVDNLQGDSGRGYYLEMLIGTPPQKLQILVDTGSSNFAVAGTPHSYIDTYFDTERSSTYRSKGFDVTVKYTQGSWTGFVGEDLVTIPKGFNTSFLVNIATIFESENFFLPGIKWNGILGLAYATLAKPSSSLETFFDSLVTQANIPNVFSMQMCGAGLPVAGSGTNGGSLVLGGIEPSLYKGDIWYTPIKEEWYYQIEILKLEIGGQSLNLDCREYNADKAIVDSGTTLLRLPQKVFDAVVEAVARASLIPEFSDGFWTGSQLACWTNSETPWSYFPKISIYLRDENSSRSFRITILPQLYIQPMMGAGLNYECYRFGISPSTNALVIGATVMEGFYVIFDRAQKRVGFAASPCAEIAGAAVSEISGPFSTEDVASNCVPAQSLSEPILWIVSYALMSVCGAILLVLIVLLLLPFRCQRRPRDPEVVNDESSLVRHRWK

Mus musculus = assay: In vivo inhibition of SPPL2a in mouse assessed as increase in CD74/p8 NTF accumulation in splenocytes lysates at 100 mg/kg, po administered as single dose and measured after 4 hrs post-dosing by western blot analysis; conditions: Lysate

SMILES: CC(C)(O)CN(C[C@H](O)[C@@H](N)c1ccccc1)S(=O)(=O)c1ccc(Cl)c(Cl)c1
- IC50 (Gamma-secretase): > 10 µM

SMILES: CC(C)CN(C[C@H](O)[C@@H](N)Cc1ccccc1)S(=O)(=O)c1ccc(Cl)c(Cl)c1
- logD [1]: 3.1
- IC50 [2]: 0.86 µM
- solubility [3]: < 2 µg/mL

SMILES: CC(C)CN(C[C@H](O)[C@H](Cc1ccccc1)NC(=O)OCc1ccccc1)S(=O)(=O)c1ccc(Cl)c(Cl)c1
- logD [1]: > 4.6
- IC50 [2]: 4.3 µM
- solubility [3]: < 2 µg/mL

SMILES: C[C@H](NC(=O)[C@@H](O)c1cc(F)cc(F)c1)C(=O)N[C@@H]1C(=O)N(C)c2ccccc2-c2ccccc21
- inhibition (Mus musculus): Active

SMILES: N[C@@H](c1ccccc1)[C@@H](O)CN(C1CCC1)S(=O)(=O)c1ccc2scnc2c1
- IC50 (Gamma-secretase): > 10 µM

SMILES: N[C@@H](c1ccccc1)[C@@H](O)CN(C1COC1)S(=O)(=O)c1ccc(Cl)c(Cl)c1
- IC50 (Gamma-secretase): > 10 µM

The remaining lines, values ahead:

- IC50 (Gamma-secretase): 5.1 µM
SMILES: N[C@@H](c1ccccc1)[C@@H](O)CN(C1CCC1)S(=O)(=O)c1ccc(Cl)c(Cl)c1

- IC50 (Gamma-secretase): 6.4 µM
SMILES: CC1(N(C[C@H](O)[C@@H](N)c2ccccc2)S(=O)(=O)c2ccc(Cl)c(Cl)c2)CCC1

- IC50 (Gamma-secretase): 2.1 µM
SMILES: N[C@@H](c1ccccc1)[C@@H](O)CN(C1CCCCCC1)S(=O)(=O)c1ccc(Cl)c(Cl)c1

- IC50 (Gamma-secretase): 4.8 µM
- IC50 (Cathepsin E): > 100 µM
- IC50 (Renin): > 100 µM
- IC50 (Beta-secretase 1): > 100 µM
- IC50 (Cathepsin D): > 100 µM
- solubility [3]: 34 µg/mL (≈ 78.8 µM)
- IC50 (Beta-secretase 2): > 100 µM
SMILES: CC(C)CN(C[C@H](O)[C@@H](N)c1ccccc1)S(=O)(=O)c1ccc(Cl)c(Cl)c1

- IC50 (Gamma-secretase): 3.4 µM
SMILES: N[C@@H](c1ccccc1)[C@@H](O)CN(Cc1ccccc1)S(=O)(=O)c1ccc(Cl)c(Cl)c1

- IC50 (Gamma-secretase): 5.9 µM
SMILES: CC(C)ON(C[C@H](O)[C@@H](N)c1ccccc1)S(=O)(=O)c1ccc(Cl)c(Cl)c1

- IC50 (Gamma-secretase): 3.7 µM
SMILES: CC(C)(C)c1ccc(S(=O)(=O)N(C[C@H](O)[C@@H](N)c2ccccc2)C2CCC2)cc1

- IC50 (Gamma-secretase): 1.8 µM
SMILES: CC1(C)CCC(C)(C)c2cc(S(=O)(=O)N(C[C@H](O)[C@@H](N)c3ccccc3)C3CCC3)ccc21

- IC50 (Gamma-secretase): 3.7 µM
SMILES: CC(C)(C)c1cccc(S(=O)(=O)N(C[C@H](O)[C@@H](N)c2ccccc2)C2CCC2)c1

— ChEMBL document CHEMBL4665664, “Discovery of Orally Active Hydroxyethylamine Based SPPL2a Inhibitors” (ACS Med Chem Lett, 2019)
